Experimental findings from ChEMBL document CHEMBL1681765, “Structure-activity relationships of hypervalent organochalcogenanes as inhibitors of cysteine cathepsins V and S” (Bioorg Med Chem, 2011) are described below.

The structures appear in SMILES notation.

Assay [1] addresses T1, Cathepsin L2 (Homo sapiens) (UniProt O60911).
T1 sequence (whole entry): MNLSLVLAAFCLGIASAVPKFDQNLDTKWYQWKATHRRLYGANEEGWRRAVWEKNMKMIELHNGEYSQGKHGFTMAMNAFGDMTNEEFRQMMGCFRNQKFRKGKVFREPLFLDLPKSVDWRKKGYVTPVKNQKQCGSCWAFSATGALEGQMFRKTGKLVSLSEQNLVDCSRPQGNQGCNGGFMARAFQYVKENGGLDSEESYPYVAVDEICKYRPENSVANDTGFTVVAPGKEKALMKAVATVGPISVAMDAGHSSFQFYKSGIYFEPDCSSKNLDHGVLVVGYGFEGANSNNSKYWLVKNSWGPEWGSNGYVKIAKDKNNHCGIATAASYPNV
As to the kind of experiment: Inhibition of Cathepsin V assessed as second-order inactivation rate constant by spectrofluorometry. An outline of the steps:
(§1)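 Continuous assay: substrate Cbz-Phe-Arg-AMC kept 10-fold below KM, with varying inhibitor concentrations, in enzyme-specific buffer (cathepsin S: phosphate pH 6.5, 2.5 mmol L⁻¹ EDTA; cathepsin V: acetate pH 5.5, 2.5 mmol L⁻¹ EDTA). AMC fluorescence ex 380/em 460 nm. Progress curves fit to P = (vz/kobs)[1−exp(−kobs·t)] + d to obtain kobs.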

Assay [2] concerns the target Cathepsin S (Homo sapiens) (UniProt P25774). Briefly: Inhibition of Cathepsin S assessed as second-order inactivation rate constant by spectrofluorometry. Also on record: unit not given here. Put shortly:
as §1

In assay [3] the target is T1, Cathepsin L2 (Homo sapiens). As to the kind of experiment: Inhibition of Cathepsin V at 1 umol/L for 2 mins by spectrofluorometry. An outline of the steps: (§2)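 Enzyme pre-incubated with inhibitor (1 µmol L⁻¹) for 2 min at 37 °C in enzyme-specific buffer (cathepsin S: 50 mmol L⁻¹ sodium phosphate pH 6.5, 2.5 mmol L⁻¹ EDTA; cathepsin V: 50 mmol L⁻¹ sodium acetate pH 5.5, 2.5 mmol L⁻¹ EDTA). Then Cbz-Phe-Arg-AMC (1 µmol L⁻¹) added; fluorescence ex 380/em 460 nm. Residual activity as percentage of uninhibited control; triplicate.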

Assay [4] concerns the target Cathepsin S (Homo sapiens) (UniProt P25774). As to the kind of experiment: Inhibition of Cathepsin S at 1 umol/L for 2 mins by spectrofluorometry. An outline of the steps:
as §2

The inhibition is the relative decrease from the control value, in per cent.

Chain of Cathepsin S (Homo sapiens) (P25774 115-331 limits assumed): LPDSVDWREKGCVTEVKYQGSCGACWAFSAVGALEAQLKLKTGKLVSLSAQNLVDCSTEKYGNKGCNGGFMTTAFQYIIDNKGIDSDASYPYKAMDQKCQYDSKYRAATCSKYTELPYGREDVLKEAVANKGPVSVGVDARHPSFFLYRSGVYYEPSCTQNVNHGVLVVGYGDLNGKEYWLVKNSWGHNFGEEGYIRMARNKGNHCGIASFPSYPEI

`CCCC[Se](Br)(Br)c1ccccc1COC`: the Activity was 3400 mol/L/s in assay [1] and 4000 in assay [2].

With `CCCC[Se](Cl)(Cl)c1ccccc1COC`, the Activity in assay [1] stood at 500 mol/L/s; in assay [2], 1500.

Consider `CCCC[Se](Cl)(Cl)c1ccccc1[C@H](C)OC`, for which the Activity was determined as 1000 mol/L/s in assay [1] and 1500 in assay [2].

Turning to `CCCC[Te](Cl)(Cl)c1ccccc1COC`, the results for the inhibition in assay [3] and in assay [4] were 90% and 85%, respectively. The results for the Activity in assay [1] and in assay [2] were 11600 mol/L/s and 1300, respectively.

Regarding `CCCC[Te](Cl)(Cl)c1ccccc1[C@H](C)OC`, the inhibition in assay [3] was found to be 90%; in assay [4] it was 85%. The figures for the Activity in assay [1] and in assay [2] were 2400 mol/L/s and 1800, respectively.

On to `CCCC[Te](Br)(Br)c1ccccc1[C@@H](C)OC`, for which the values for the inhibition in assay [3] and in assay [4] were 90% and greater than 90%, respectively. Also, the Activity in assay [1] stood at 3900 mol/L/s; in assay [2], 2500.

Take `CCCC[Te](Cl)(Cl)c1ccccc1[C@@H](C)OC`: the inhibition was 90% in assay [3] and 85% in assay [4]. The Activity in assay [1] was determined as 2500 mol/L/s; in assay [2] it was 1800.

Consider `CCCC[Se](Br)(Br)c1ccccc1[C@H](C)OC`, for which the Activity in assay [1] was 2200 mol/L/s; in assay [2], 2900.

Consider `CCCC[Te](Br)(Br)c1ccccc1COC`, for which the inhibition in assay [3] was determined as 90%; in assay [4], 96%. The values for the Activity in assay [1] and in assay [2] were 26400 mol/L/s and 4400, respectively.

Turning to `CCCC[Te](Br)(Br)c1ccccc1[C@H](C)OC`, the inhibition is 90% in assay [3] and greater than 90% in assay [4]. Besides, the Activity in assay [1] is 7400 mol/L/s; in assay [2], 4900.

With `CCCC[Se](Br)(Br)c1ccccc1[C@@H](C)OC`, the Activity in assay [1] amounted to 1000 mol/L/s; in assay [2], 2200.

`CCCC[Se](Cl)(Cl)c1ccccc1[C@@H](C)OC`: the Activity in assay [1] was 900 mol/L/s; in assay [2] it was 1200.
